Screening data (PubChem)
TAAR1 antag: antagonists of human TAAR1 | CHO RD-HGA16 TAAR1, Fluo-8 calcium fluorescence, antagonist | AID 624466 | Q96RJ0 | inhibition, % at 3 µM | 360,000 tested, 1.5% active;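 active = inhibition above a per-plate cutoff, the mean inhibition of test compounds on that plate plus 3 SD, cut at about 49% in these data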
Target sequence (Q96RJ0 whole entry, looked up): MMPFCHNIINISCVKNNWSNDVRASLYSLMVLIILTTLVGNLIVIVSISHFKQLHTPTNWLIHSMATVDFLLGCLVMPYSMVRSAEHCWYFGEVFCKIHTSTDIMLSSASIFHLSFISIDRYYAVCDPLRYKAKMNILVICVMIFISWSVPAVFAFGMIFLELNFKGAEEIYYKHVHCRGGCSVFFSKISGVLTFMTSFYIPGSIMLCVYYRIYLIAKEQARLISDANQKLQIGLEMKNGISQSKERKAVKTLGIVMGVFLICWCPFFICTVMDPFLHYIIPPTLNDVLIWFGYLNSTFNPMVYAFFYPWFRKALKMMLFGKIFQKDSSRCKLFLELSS
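Material: CHO RD-HGA16 cells bearing hTAAR1; compound dosing: one-point dosing, 3 µM nominal final; schedule: dye loading 75 min at 37 °C, then 30 min room temperature; measured by: calcium fluorescence with Fluo-8; control set: vehicle and agonist controls; replication: n of 1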
CHO parental Ca: signal in parental CHO cells, OX1R antagonist counter-screen. inhibition, % at 5.6 µM. AID 463079. parental CHO-K1, ATP-induced calcium, Fluo-8 fluorescence. 330,000 tested, 0.63% active;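 active = inhibition above that plate's mean sample inhibition plus 3 SD, cut at about 26% in these data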
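Material – parental CHO cells · Reagent – ATP stimulus · Compound – single nominal dose of 5.6 µM per compound · Detection – Fluo-8 fluorescence · Read-out basis – percent inhibition of calcium signal · Controls – ATP-challenged DMSO wells low, unchallenged DMSO wells high · Repeats – no replicates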
TAAR1 agonist: human TAAR1 agonism | CHO RD-HGA16 TAAR1, Fluo-8 calcium fluorescence; vehicle wells 0%, saturating PEA agonist 100% | 360,000 tested, 0.99% active | Q96RJ0 | AID 624467 | activation, % at 3 µM;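 active = activation above the mean activation of all test compounds in the run plus 3 SD, cut at about 38% in these data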
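Test system: RD-HGA16 (CHO) cells co-expressing Gα16 and hTAAR1; dosing: one-point dosing at 3 µM (nominal); timing: 17-24 h seeding, 75 min 37 °C dye, 30 min RT; signal: kinetic Fluo-8 calcium fluorescence; read-out basis: % activation relative to PEA EC100 response; controls: DMSO and PEA EC100; replicates: n 1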
OX1R antag-1: blocks the human orexin 1 receptor. O43613. CHO/OX1R cells, Fluo-8 calcium fluorescence, orexin A. inhibition, % at 5 µM. 330,000 tested, 0.43% active;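 active = inhibition above its plate's threshold, mean inhibition of all tested compounds on the plate plus 3 SD, cut at about 37% in these data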
OX1R antag-2: OX1R (human) antagonism; OX1R-expressing cells, FRET antagonist read-out; inhibition, % at 6.6 µM; O43613; 330,000 tested, 1.8% active; AID 485270; in the data active = inhibition mostly above about 38%, no sharp cut-off; inactive = mostly below about 40%
Hits are given with their value. A selection: hits, their analogues and other compounds. The true share with any hit is near 3.9%.

For CC(C)N(Cc1ccccc1)C(=O)CN1c2cccc3cccc(c23)S1(=O)=O the results were TAAR1 antag inactive, CHO parental Ca inactive, TAAR1 agonist inactive, OX1R antag-1 inactive and OX1R antag-2 39.
`CCOC(=O)C1CCN(c2ncnc3c2oc2ccccc23)CC1` gave TAAR1 antag inactive, CHO parental Ca inactive, TAAR1 agonist inactive, OX1R antag-1 inactive and OX1R antag-2 62.
Screening O=C(NC1CCCC1)c1cccc2c1C(=O)c1ccc(N3CCCCC3)cc1S2(=O)=O returned TAAR1 antag inactive, CHO parental Ca inactive, TAAR1 agonist inactive, OX1R antag-1 inactive and OX1R antag-2 inactive.
Screening COC(=O)c1ccccc1NC(=O)CN1C(=O)CSC1=O returned TAAR1 antag inactive, CHO parental Ca inactive, TAAR1 agonist inactive, OX1R antag-1 inactive and OX1R antag-2 inactive.
For O=C(NCCc1ccccc1F)c1cccc2cccnc12 the results were TAAR1 antag inactive, CHO parental Ca inactive, TAAR1 agonist 65.8, OX1R antag-1 inactive and OX1R antag-2 inactive.
`O=C(CCN1C(=O)/C(=C/c2ccccc2Cl)SC1=S)Nc1ccccn1` gave TAAR1 antag inactive, CHO parental Ca inactive, TAAR1 agonist inactive, OX1R antag-1 inactive and OX1R antag-2 65.
Screening Cc1ccc(N(CC(=O)NC(C)c2ccccc2)S(=O)(=O)c2c(C)n[nH]c2C)cc1 (centres undefined) returned TAAR1 antag inactive, CHO parental Ca inactive, TAAR1 agonist inactive, OX1R antag-1 inactive and OX1R antag-2 inactive.
For CC(C)Nc1nc(NC(C)(C)C)nc(Oc2ccc(=O)n(C)n2)n1 the results were TAAR1 antag inactive, CHO parental Ca inactive, TAAR1 agonist 39, OX1R antag-1 inactive and OX1R antag-2 inactive.
Screening COc1cc(/C=C/C(=O)c2ccc(C)c([N+](=O)[O-])c2)cc(OC)c1O returned TAAR1 antag inactive, CHO parental Ca inactive, TAAR1 agonist 45, OX1R antag-1 inactive and OX1R antag-2 inactive.
Screening O=C(Nc1cccnc1)c1ccc([N+](=O)[O-])s1 returned TAAR1 antag inactive, CHO parental Ca inactive, TAAR1 agonist inactive, OX1R antag-1 inactive and OX1R antag-2 53.
COc1cc(C2c3cc4c(cc3OC(Nc3ccc(C(=O)O)cc3)C2C)OCO4)cc(OC)c1OC (centres undefined) was read as TAAR1 antag inactive and TAAR1 agonist inactive.
Screening CN1CCN(c2ccc(NC(=O)c3ccc(Oc4ccccc4)cc3)cc2)CC1 returned TAAR1 antag inactive, CHO parental Ca inactive, TAAR1 agonist 38, OX1R antag-1 inactive and OX1R antag-2 inactive.
COCOCCn1cc(CN2CCS(=O)(=O)N(Cc3ccc(-c4ccc(OC)cc4)cc3)C(C(C)C)C2=O)nn1 (centres undefined) was read as TAAR1 antag inactive and TAAR1 agonist inactive.
`COc1cc(/C=N/NC(=O)Cc2ccccc2)cc([N+](=O)[O-])c1O` gave TAAR1 antag inactive, CHO parental Ca inactive, TAAR1 agonist inactive, OX1R antag-1 inactive and OX1R antag-2 54.
For CNc1cccc(-c2ccc(N3CCN(C)CC3)nc2)n1 the results were TAAR1 antag inactive and TAAR1 agonist inactive.
For CCNC(=O)C1(C)CCCN(Cc2noc(-c3c(C)noc3C)n2)C1 (centres undefined) the results were TAAR1 antag inactive and TAAR1 agonist inactive.
`CCN(CC)c1ccc(/C=C(\C#N)C(N)=O)cc1` gave TAAR1 antag inactive and TAAR1 agonist inactive.
For COc1ccc(C(=O)NC(=S)NNC(=O)c2ccco2)cc1 the results were TAAR1 antag inactive, CHO parental Ca inactive, TAAR1 agonist inactive, OX1R antag-1 inactive and OX1R antag-2 inactive.
Screening O=S(=O)(Nc1cccc(-c2cn3c(n2)SCC3)c1)c1cccs1 returned TAAR1 antag inactive, CHO parental Ca inactive, TAAR1 agonist inactive, OX1R antag-1 inactive and OX1R antag-2 56.
C=CCNc1nc(-c2cccc(OC)c2O)nc2ccccc12 was read as TAAR1 antag inactive, CHO parental Ca inactive, TAAR1 agonist inactive, OX1R antag-1 inactive and OX1R antag-2 47.
For CCCCc1c(-c2ccccc2OC)ncn1Cc1cccc(-c2ccccc2)c1 the results were TAAR1 antag 51 and TAAR1 agonist inactive.
Screening O=C(NCc1ccccc1)C(=O)NCC1OCCCN1S(=O)(=O)c1cccs1 (centres undefined) returned TAAR1 antag inactive, CHO parental Ca inactive, TAAR1 agonist inactive, OX1R antag-1 inactive and OX1R antag-2 inactive.
Screening COc1ccccc1CCn1cnc(-c2cccc(F)c2)c1C(C)C returned TAAR1 antag inactive and TAAR1 agonist inactive.
O=C(Cc1ccc(N2CCNC2=O)cc1)N1CCCC(Nc2cccc(F)c2)C1 (centres undefined) was read as TAAR1 antag inactive, CHO parental Ca inactive, TAAR1 agonist inactive, OX1R antag-1 inactive and OX1R antag-2 inactive.
For CCc1ccc(OC)c(S(=O)(=O)Nc2ccc(Cc3ccncc3)cc2)c1 the results were TAAR1 antag inactive, CHO parental Ca 48.3, TAAR1 agonist inactive, OX1R antag-1 inactive and OX1R antag-2 inactive.
`CSc1ccc(C(O)c2ncc(-c3ccccc3F)[nH]2)cc1` (centres undefined) gave TAAR1 antag inactive and TAAR1 agonist inactive.
C=CCNC(=O)c1cccc2c1C(=O)c1ccc(N3CCOCC3)cc1S2(=O)=O was read as TAAR1 antag inactive, CHO parental Ca inactive, TAAR1 agonist inactive, OX1R antag-1 inactive and OX1R antag-2 64.
`COc1ccc(C(C(=O)Nc2ccc(F)cc2)N2CCN(C(=O)c3ccco3)CC2)cc1` (centres undefined) gave TAAR1 antag inactive and TAAR1 agonist inactive.
For CCOc1ccc(NC(=O)CN(C)C2=NS(=O)(=O)c3ccccc32)cc1 the results were TAAR1 antag inactive and TAAR1 agonist inactive.
CCCCNC(=O)CCC(=O)NNc1nc2ccccc2c2nc(C)nn12 was read as TAAR1 antag inactive, CHO parental Ca inactive, TAAR1 agonist inactive, OX1R antag-1 inactive and OX1R antag-2 inactive.
`COc1ccc(NS(=O)(=O)c2cc(NC(=O)c3cncc(Br)c3)ccc2OC)cc1` gave TAAR1 antag 50.0, CHO parental Ca inactive, TAAR1 agonist inactive, OX1R antag-1 inactive and OX1R antag-2 inactive.
Screening C[C@@H]1CN([C@@H](C)CO)C(=O)CCCn2nncc2CO[C@@H]1CN(C)S(=O)(=O)c1ccc(Oc2ccccc2)nc1 returned TAAR1 antag inactive and TAAR1 agonist inactive.
Screening O=C(Nc1ccccc1F)c1ccc(-c2cccc([N+](=O)[O-])c2)o1 returned TAAR1 antag inactive, CHO parental Ca inactive, TAAR1 agonist inactive, OX1R antag-1 inactive and OX1R antag-2 64.
For C#Cc1ccccc1OCCCN1CCC(C(O)(c2ccccc2)c2ccccc2)CC1 the results were TAAR1 antag 51 and TAAR1 agonist 40.
